# Experiments:
# Type in all cases: toxicity, cell-based
# Fibroblast [1] = assay: Multiplex assay against human fibroblast
# Outline: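 Cells stained live at seeding with Hoechst33342, BioTracker Green Microtubule Cytoskeleton Dye, MitoTracker Red and Annexin V Alexa Fluor 680 were imaged on a CQ1 microscope at 37°C and 5% CO2 after compound addition. Their classification by CellPathfinder machine-learning gating ran from Hoechst high-intensity objects versus normal cells, to healthy, pyknosed or fragmented nuclei among normal cells, to mitotic or apoptotic among pyknosed cells. Tubulin, mitochondrial-mass and membrane-permeability phenotypes are per cents of healthy-nucleus cells.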
# Fibroblast [2] = assay: Incucyte cell viability with human fibroblast; settings: 10 µM, compound concentration 10 uM; further: filed as whole numbers so only -1 and 0 and 1 occur
# U2OS = assay: Incucyte cell viability with U2OS; settings: human, 10 µM, compound concentration 10 uM; further: filed as whole numbers so only -1 and 0 and 1 occur
# [3] = 12 h, 1 µM, compound concentration 1 uM, replicate 1
# [4] = 12 h, 1 µM, compound concentration 1 uM, replicate 2
# [5] = 12 h, 10 µM, compound concentration 10 uM, replicate 1
# [6] = 12 h, 10 µM, compound concentration 10 uM, replicate 2
# [7] = 24 h, 1 µM, compound concentration 1 uM, replicate 1
# [8] = 24 h, 1 µM, compound concentration 1 uM, replicate 2
# [9] = 24 h, 10 µM, compound concentration 10 uM, replicate 1
# [10] = 24 h, 10 µM, compound concentration 10 uM, replicate 2
# [11] = 48 h, 1 µM, compound concentration 1 uM, replicate 1
# [12] = 48 h, 1 µM, compound concentration 1 uM, replicate 2
# [13] = 48 h, 10 µM, compound concentration 10 uM, replicate 1
# [14] = 48 h, 10 µM, compound concentration 10 uM, replicate 2
# [15] = 6 h, replicate number 1, timepoint 6 hours
# [16] = 6 h, replicate number 2, timepoint 6 hours
# [17] = 12 h, replicate number 1, timepoint 12 hours
# [18] = 18 h, replicate number 1, timepoint 18 hours
# [19] = 18 h, replicate number 2, timepoint 18 hours
# [20] = 24 h, replicate number 1, timepoint 24 hours
smiles,measurement,setting,value
Cc1cc2c(cc1N1C(=O)c3cccc4c(CCCO)ccc(c34)C1=O)n(C)c(=O)n2C,Population Apoptotic (%),Fibroblast [1]; [3],68%
same,Population Fragmented Nuclei (%),Fibroblast [1]; [3],19%
same,Population Healthy Nuclei (%),Fibroblast [1]; [3],49%
same,Population Hoechst High Intensity Objects (%),Fibroblast [1]; [3],17%
same,Population Membrane Permeable-Phenotype (%),Fibroblast [1]; [3],30%
same,Population Mitochondria Different-Phenotype (%),Fibroblast [1]; [3],8%
same,Population Mitotic Cells (%),Fibroblast [1]; [3],31%
same,Population Normal (%),Fibroblast [1]; [3],82%
same,Population Pyknosed Nuclei (%),Fibroblast [1]; [3],31%
same,Population Tubulin-Different-Phenotype (%),Fibroblast [1]; [3],41%
same,Total Cell Count,Fibroblast [1]; [3],148
same,Population Apoptotic (%),Fibroblast [1]; [4],0%
same,Population Fragmented Nuclei (%),Fibroblast [1]; [4],6%
same,Population Healthy Nuclei (%),Fibroblast [1]; [4],90%
same,Population Hoechst High Intensity Objects (%),Fibroblast [1]; [4],8%
same,Population Membrane Permeable-Phenotype (%),Fibroblast [1]; [4],1%
same,Population Mitochondria Different-Phenotype (%),Fibroblast [1]; [4],22%
same,Population Mitotic Cells (%),Fibroblast [1]; [4],100%
same,Population Normal (%),Fibroblast [1]; [4],91%
same,Population Pyknosed Nuclei (%),Fibroblast [1]; [4],3%
same,Population Tubulin-Different-Phenotype (%),Fibroblast [1]; [4],24%
same,Total Cell Count,Fibroblast [1]; [4],104
same,Population Apoptotic (%),Fibroblast [1]; [5],68%
same,Population Fragmented Nuclei (%),Fibroblast [1]; [5],21%
same,Population Healthy Nuclei (%),Fibroblast [1]; [5],46%
same,Population Hoechst High Intensity Objects (%),Fibroblast [1]; [5],12%
same,Population Membrane Permeable-Phenotype (%),Fibroblast [1]; [5],21%
same,Population Mitochondria Different-Phenotype (%),Fibroblast [1]; [5],7%
same,Population Mitotic Cells (%),Fibroblast [1]; [5],31%
same,Population Normal (%),Fibroblast [1]; [5],87%
same,Population Pyknosed Nuclei (%),Fibroblast [1]; [5],31%
same,Population Tubulin-Different-Phenotype (%),Fibroblast [1]; [5],72%
same,Total Cell Count,Fibroblast [1]; [5],126
same,Population Apoptotic (%),Fibroblast [1]; [6],37%
same,Population Fragmented Nuclei (%),Fibroblast [1]; [6],20%
same,Population Healthy Nuclei (%),Fibroblast [1]; [6],63%
same,Population Hoechst High Intensity Objects (%),Fibroblast [1]; [6],9%
same,Population Membrane Permeable-Phenotype (%),Fibroblast [1]; [6],29%
same,Population Mitochondria Different-Phenotype (%),Fibroblast [1]; [6],77%
same,Population Mitotic Cells (%),Fibroblast [1]; [6],62%
same,Population Normal (%),Fibroblast [1]; [6],90%
same,Population Pyknosed Nuclei (%),Fibroblast [1]; [6],16%
same,Population Tubulin-Different-Phenotype (%),Fibroblast [1]; [6],96%
same,Total Cell Count,Fibroblast [1]; [6],54
same,Population Apoptotic (%),Fibroblast [1]; [7],46%
same,Population Fragmented Nuclei (%),Fibroblast [1]; [7],20%
same,Population Healthy Nuclei (%),Fibroblast [1]; [7],55%
same,Population Hoechst High Intensity Objects (%),Fibroblast [1]; [7],19%
same,Population Membrane Permeable-Phenotype (%),Fibroblast [1]; [7],31%
same,Population Mitochondria Different-Phenotype (%),Fibroblast [1]; [7],5%
same,Population Mitotic Cells (%),Fibroblast [1]; [7],53%
same,Population Normal (%),Fibroblast [1]; [7],80%
same,Population Pyknosed Nuclei (%),Fibroblast [1]; [7],24%
same,Population Tubulin-Different-Phenotype (%),Fibroblast [1]; [7],41%
same,Total Cell Count,Fibroblast [1]; [7],130
same,Population Apoptotic (%),Fibroblast [1]; [8],40%
same,Population Fragmented Nuclei (%),Fibroblast [1]; [8],7%
same,Population Healthy Nuclei (%),Fibroblast [1]; [8],87%
same,Population Hoechst High Intensity Objects (%),Fibroblast [1]; [8],3%
same,Population Membrane Permeable-Phenotype (%),Fibroblast [1]; [8],0%
same,Population Mitochondria Different-Phenotype (%),Fibroblast [1]; [8],27%
same,Population Mitotic Cells (%),Fibroblast [1]; [8],60%
same,Population Normal (%),Fibroblast [1]; [8],96%
same,Population Pyknosed Nuclei (%),Fibroblast [1]; [8],5%
same,Population Tubulin-Different-Phenotype (%),Fibroblast [1]; [8],17%
same,Total Cell Count,Fibroblast [1]; [8],96
same,Population Apoptotic (%),Fibroblast [1]; [9],58%
same,Population Fragmented Nuclei (%),Fibroblast [1]; [9],22%
same,Population Healthy Nuclei (%),Fibroblast [1]; [9],47%
same,Population Hoechst High Intensity Objects (%),Fibroblast [1]; [9],15%
same,Population Membrane Permeable-Phenotype (%),Fibroblast [1]; [9],13%
same,Population Mitochondria Different-Phenotype (%),Fibroblast [1]; [9],17%
same,Population Mitotic Cells (%),Fibroblast [1]; [9],41%
same,Population Normal (%),Fibroblast [1]; [9],84%
same,Population Pyknosed Nuclei (%),Fibroblast [1]; [9],29%
same,Population Tubulin-Different-Phenotype (%),Fibroblast [1]; [9],45%
same,Total Cell Count,Fibroblast [1]; [9],115
same,Population Apoptotic (%),Fibroblast [1]; [10],80%
same,Population Fragmented Nuclei (%),Fibroblast [1]; [10],18%
same,Population Healthy Nuclei (%),Fibroblast [1]; [10],62%
same,Population Hoechst High Intensity Objects (%),Fibroblast [1]; [10],11%
same,Population Membrane Permeable-Phenotype (%),Fibroblast [1]; [10],41%
same,Population Mitochondria Different-Phenotype (%),Fibroblast [1]; [10],76%
same,Population Mitotic Cells (%),Fibroblast [1]; [10],20%
same,Population Normal (%),Fibroblast [1]; [10],88%
same,Population Pyknosed Nuclei (%),Fibroblast [1]; [10],18%
same,Population Tubulin-Different-Phenotype (%),Fibroblast [1]; [10],76%
same,Total Cell Count,Fibroblast [1]; [10],61
same,Population Apoptotic (%),Fibroblast [1]; [11],34%
same,Population Fragmented Nuclei (%),Fibroblast [1]; [11],31%
same,Population Healthy Nuclei (%),Fibroblast [1]; [11],45%
same,Population Hoechst High Intensity Objects (%),Fibroblast [1]; [11],21%
same,Population Membrane Permeable-Phenotype (%),Fibroblast [1]; [11],28%
same,Population Mitochondria Different-Phenotype (%),Fibroblast [1]; [11],2%
same,Population Mitotic Cells (%),Fibroblast [1]; [11],65%
same,Population Normal (%),Fibroblast [1]; [11],78%
same,Population Pyknosed Nuclei (%),Fibroblast [1]; [11],22%
same,Population Tubulin-Different-Phenotype (%),Fibroblast [1]; [11],30%
same,Total Cell Count,Fibroblast [1]; [11],129
same,Population Apoptotic (%),Fibroblast [1]; [12],100%
same,Population Fragmented Nuclei (%),Fibroblast [1]; [12],28%
same,Population Healthy Nuclei (%),Fibroblast [1]; [12],69%
same,Population Hoechst High Intensity Objects (%),Fibroblast [1]; [12],9%
same,Population Membrane Permeable-Phenotype (%),Fibroblast [1]; [12],21%
same,Population Mitochondria Different-Phenotype (%),Fibroblast [1]; [12],1%
same,Population Mitotic Cells (%),Fibroblast [1]; [12],0%
same,Population Normal (%),Fibroblast [1]; [12],90%
same,Population Pyknosed Nuclei (%),Fibroblast [1]; [12],2%
same,Population Tubulin-Different-Phenotype (%),Fibroblast [1]; [12],35%
same,Total Cell Count,Fibroblast [1]; [12],118
same,Population Apoptotic (%),Fibroblast [1]; [13],90%
same,Population Fragmented Nuclei (%),Fibroblast [1]; [13],35%
same,Population Healthy Nuclei (%),Fibroblast [1]; [13],54%
same,Population Hoechst High Intensity Objects (%),Fibroblast [1]; [13],18%
same,Population Membrane Permeable-Phenotype (%),Fibroblast [1]; [13],22%
same,Population Mitotic Cells (%),Fibroblast [1]; [13],10%
same,Population Normal (%),Fibroblast [1]; [13],81%
same,Population Pyknosed Nuclei (%),Fibroblast [1]; [13],10%
same,Population Tubulin-Different-Phenotype (%),Fibroblast [1]; [13],62%
same,Total Cell Count,Fibroblast [1]; [13],120
same,Population Apoptotic (%),Fibroblast [1]; [14],66%
same,Population Fragmented Nuclei (%),Fibroblast [1]; [14],26%
same,Population Healthy Nuclei (%),Fibroblast [1]; [14],68%
same,Population Hoechst High Intensity Objects (%),Fibroblast [1]; [14],9%
same,Population Membrane Permeable-Phenotype (%),Fibroblast [1]; [14],23%
same,Population Mitochondria Different-Phenotype (%),Fibroblast [1]; [14],5%
same,Population Mitotic Cells (%),Fibroblast [1]; [14],33%
same,Population Normal (%),Fibroblast [1]; [14],90%
same,Population Pyknosed Nuclei (%),Fibroblast [1]; [14],6%
same,Population Tubulin-Different-Phenotype (%),Fibroblast [1]; [14],85%
same,Total Cell Count,Fibroblast [1]; [14],55
same,Growth Rate,"Fibroblast [2]; 0 h, replicate number 2, timepoint 0 hours",0
same,Growth Rate,Fibroblast [2]; [15],0
same,Growth Rate,Fibroblast [2]; [16],1
same,Growth Rate,Fibroblast [2]; [17],0
same,Growth Rate,"Fibroblast [2]; 12 h, replicate number 2, timepoint 12 hours",1
same,Growth Rate,Fibroblast [2]; [18],0
same,Growth Rate,Fibroblast [2]; [19],1
same,Growth Rate,Fibroblast [2]; [20],0
same,Growth Rate,"Fibroblast [2]; 24 h, replicate number 2, timepoint 24 hours",1
same,Growth Rate,"U2OS; 0 h, replicate number 1, timepoint 0 hours",0
same,Growth Rate,U2OS; [15],0
same,Growth Rate,U2OS; [16],1
same,Growth Rate,U2OS; [17],0
same,Growth Rate,U2OS; [18],0
same,Growth Rate,U2OS; [19],1
same,Growth Rate,U2OS; [20],0

# Reference: ChEMBL document CHEMBL4689842, “EUbOPEN Chemogenomics Library wave 1” (2021)
